Assay results: ChEMBL document CHEMBL3272240, “[1-deaminopenicillamine,4-valine]-8-D-arginine-vasopressin, a highly potent inhibitor of the vasopressor response to arginine-vasopressin” (J Med Chem, 1977)
Calls of active or inactive are those of the source. The rule behind the calls is not given here. Starred links: 1 amine or outer side, 2 acyl side, 3 side chain; linkers in the order of their positions; H or OH if unused. Positions of bridges follow the written chain, without caps; N, C: chain ends. Non-standard residues stand in square brackets, D forms with d. Residues, ends and D or L forms follow the SMILES beside them. X2 = CCC(CC)(CC(=O)[*:1])S[*:2]; X1 = CC(C)(CC(=O)[*:1])S[*:2]; Mpa = O=C(O)CCS

Columns and labels:
[1] = system: Rattus norvegicus; test: Antivasopressor activity in phenoxybenzamine-treated rat assessed as inhibition of arginine-vasopressin-induced vasopressor response at 10 ug/kg, iv measured for >= 2.5 hrs; type: functional, organism-based
Method in brief: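 Rats received a single iv injection of 10 μg/kg antagonist. Vasopressor responses to AVP challenges of 10-40 mU/kg (about 25-100 ng/kg) were then followed. The duration of inhibition was recorded as an average period.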

[2] = organism: Rattus norvegicus; test: Antivasopressor activity in phenoxybenzamine-treated rat assessed as inhibition of norepinephrine-induced vasopressor response; type: functional, organism-based
[3] = organism: Rattus norvegicus; test: Antivasopressor activity in phenoxybenzamine-treated rat assessed as inhibition of angiotensin 2-induced vasopressor response; type: functional, organism-based
[4] = Antioxytocic activity in Sherman albino rat uterus assessed as inhibition of oxytocin-induced contraction; type: functional, tissue-based
Method in brief: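 Isolated rat uterus in magnesium-free van Dyke-Hastings solution. The antagonist was added to the bath immediately before injection of agonist (USP Posterior Pituitary Reference Standard). pA2 was calculated per Schild as the −log molar antagonist concentration reducing the response to 2X units of agonist to that of X units. A pA2 was computed per assay group and reported as mean ± SE.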

[5] = system: Rattus norvegicus; test: Antidiuretic antagonist activity in sc dosed Brattleboro rat hereditary hypothalamic diabetes insipidus model; type: functional, organism-based; conditions: Urine
[6] = system: Rattus norvegicus; test: Antidiuretic activity in sc dosed Brattleboro rat hereditary hypothalamic diabetes insipidus model measured over 6 hrs; type: functional, Urine
Method in brief: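 Brattleboro rats with hereditary hypothalamic diabetes insipidus received a single sc injection of 100 ng/kg. Inhibition of diuresis was followed over time to record its duration.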

[7] = system: Rattus norvegicus; test: Antidiuretic activity in sc dosed Brattleboro rat hereditary hypothalamic diabetes insipidus model; type: functional, organism-based; conditions: Urine
[8] = Oxytocic activity in Sherman albino rat uterus assessed as contraction; type: functional
[9] = system: Rattus norvegicus; test: Ratio of dPVDAVP to compound for antidiuretic activity in sc dosed Brattleboro rat hereditary hypothalamic diabetes insipidus model
[10] = system: Rattus norvegicus; test: Antidiuretic activity in Brattleboro rat hereditary hypothalamic diabetes insipidus model at 100 ug/kg, sc measured over 1.7 hrs; type: functional, organism-based; conditions: Urine
Method in brief: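 Single subcutaneous injection into Brattleboro rats with hereditary hypothalamic diabetes insipidus. The value recorded is the duration, in hours, for which diuresis was inhibited (antidiuresis) after dosing.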

[11] = system: Rattus norvegicus; test: Antivasopressor activity in iv dosed phenoxybenzamine-treated rat assessed as inhibition of lysine-vasopressin-induced vasopressor response; type: functional, organism-based; conditions: read-out: pA2 (converted)
Method in brief: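 Urethane-anesthetized, phenoxybenzamine-treated rats as in the standard rat vasopressor assay. The antagonist was given iv immediately before iv injection of agonist standard, with LVP as agonist. pA2 is the −log molar antagonist concentration halving the effect of a doubled agonist dose. Peptide was assumed uniformly distributed in blood volume. pA2 was computed per assay group and reported as mean ± SE.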

With `CC(C)[C@@H]1NC(=O)[C@H](Cc2ccccc2)NC(=O)[C@H](Cc2ccc(O)cc2)NC(=O)CC(C)(C)SSC[C@@H](C(=O)N2CCC[C@H]2C(=O)N[C@H](CCCNC(=N)N)C(=O)NCC(N)=O)NC(=O)[C@H](CC(N)=O)NC1=O` (YFVNCP[dR]G-NH2; linker N-5 via X1) the inhibition [1] was “Active”, the inhibition [2] was “inactive” and the inhibition [3] was “inactive”. The pA2 [4] was 7.23, the Activity [5] was “inactive” and the Activity [6] was 123 U/mg. The Activity [7] was “Active”.

Compound `CC(C)[C@@H]1NC(=O)[C@H](Cc2ccccc2)NC(=O)[C@H](Cc2ccc(O)cc2)NC(=O)CCSSC[C@@H](C(=O)N2CCC[C@H]2C(=O)N[C@H](CCCNC(=N)N)C(=O)NCC(N)=O)NC(=O)[C@H](CC(N)=O)NC1=O` ([Mpa]YFVNCP[dR]G-NH2; disulfide 1-6) has an Activity [8] of 8 U/mg, an Activity [6] of 1230 U/mg and a Ratio [9] of 10.

In the case of `N=C(N)NCCC[C@H](NC(=O)[C@@H]1CCCN1C(=O)[C@@H]1CSSC[C@H](N)C(=O)N[C@@H](Cc2ccc(O)cc2)C(=O)N[C@@H](Cc2ccccc2)C(=O)N[C@@H](CCC(N)=O)C(=O)N[C@@H](CC(N)=O)C(=O)N1)C(=O)NCC(N)=O`, the Activity [10] is reported as “Active”.

In the case of `CCC1(CC)CC(=O)N[C@@H](Cc2ccc(O)cc2)C(=O)N[C@@H](Cc2ccccc2)C(=O)N[C@@H](CCC(N)=O)C(=O)N[C@@H](CC(N)=O)C(=O)N[C@H](C(=O)N2CCC[C@H]2C(=O)N[C@@H](CCCCN)C(=O)NCC(N)=O)CSS1` (YFQNCPKG-NH2; linker N-5 via X2), the pA2 [4] is reported as 6.84 and the Kb [11] is reported as 70.8 nM.
